Compound activity from PubChem.
Sampled rows, rich in hits. Any-hit rate of the full collection: about 3.8%.
KCNK3 inh: human KCNK3 channel inhibition, primary screen; O14649; CHO-KCNK3 thallium flux, FluxOR fluorescence; stronger effect = lower value; B-score at 10 µM; hit rate 0.84% among 340,000; AID 602410;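 active = B-score under library mean minus 4 SD, starting fluorescence ratio at most library mean plus 5 SD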;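 note: more negative B-score means stronger inhibition of thallium flux through KCNK3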
KCNQ1 block: human KCNQ1 channel inhibition. P51787. CHO-K1 KCNQ1, FluxOR thallium flux fluorescence; stronger effect = higher value. AID 2642. hit rate 1.3% among 310,000. B-score at 10 µM;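 active = compounds whose thallium flux B-score, printed positive for inhibition, exceeds three library SD while starting fluorescence stays within three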;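 note: channel opened by potassium depolarization with thallium stimulus after 20 min compound exposure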
KCNK9 block: inhibitors of human KCNK9 two-pore domain potassium channel. Q9NPC2. HEK293 KCNK9, FluxOR thallium flux fluorescence; stronger effect = lower value. B-score at 10 µM. hit rate 1.2% among 310,000;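 active = ratio B-score over 3 SD below the library mean, with starting fluorescence within 5 SD of its mean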;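 note: negative B-score means less thallium flux so channel inhibition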
Kir21 block: inhibitors of mouse Kir2.1 inward-rectifier potassium channel | HEK293-Kir2.1, FluxOR thallium flux fluorescence; stronger effect = lower value | B-score at 10 µM | hit rate 0.85% among 310,000;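 active = fluorescence ratio B-score at or below minus 3 SD of library scores, with starting-brightness B-score within 2 SD, cut at about -4.2 in these data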;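 note: channel flux triggered by added potassium and thallium sulfate stimulus; B-score of peak minus minimum fluorescence over baseline after thallium stimulus; more negative B-score means stronger Kir2.1 block with less thallium influx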
Target sequence (P35561 whole entry, looked up): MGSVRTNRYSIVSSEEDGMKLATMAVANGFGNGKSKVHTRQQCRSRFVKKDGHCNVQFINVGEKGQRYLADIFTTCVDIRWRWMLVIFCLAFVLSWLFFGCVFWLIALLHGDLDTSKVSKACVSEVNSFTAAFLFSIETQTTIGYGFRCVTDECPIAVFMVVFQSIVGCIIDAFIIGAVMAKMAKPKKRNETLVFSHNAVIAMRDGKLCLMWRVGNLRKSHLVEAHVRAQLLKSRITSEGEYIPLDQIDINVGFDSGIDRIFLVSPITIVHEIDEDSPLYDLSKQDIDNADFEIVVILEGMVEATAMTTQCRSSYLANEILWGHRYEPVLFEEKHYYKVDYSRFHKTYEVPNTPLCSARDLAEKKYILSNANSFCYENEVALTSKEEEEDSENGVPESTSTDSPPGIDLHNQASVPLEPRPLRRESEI
KCNQ1 act: potentiates or activates the human KCNQ1 potassium channel; P51787; CHO-K1 KCNQ1, thallium flux FluxOR fluorescence; stronger effect = higher value; B-score at 10 µM; hit rate 0.35% among 310,000;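 active = fluorescence ratio B-score, a plate-corrected score, at least three library SD, with initial intensity B-score within 5 SD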
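assay system = KCNQ1-transfected CHO-K1 cells | medium = assay buffer with matched DMSO | probe or stimulus = depolarizing K+/Tl+ stimulus, K2SO4 and Tl2SO4 each 12.5 mM in 5x stock | dosing = single dose | incubation = dye 90 min, compound 20 min, room temperature | detection = kinetic FluxOR fluorescence, 10 s baseline plus 110 s post-stimulus | evaluation = ratio B score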
hERG rescue: compounds protecting human hERG from proarrhythmic drug block | CHO-hERG, FluxOR thallium flux, dofetilide IC70 present | hit rate 0.51% among 310,000 | activation (rescue from dofetilide block), less the hit threshold, % at 10 µM | AID 1511;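 active = activation above the mean of controls blocked by dofetilide plus 5 SD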;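 note: thallium influx through hERG after potassium depolarization seen as dye fluorescence rise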
* hit, by the source's call; i = inactive; · = no result shown.

SMILES | KCNK3 inh | KCNQ1 block | KCNK9 block | Kir21 block | KCNQ1 act | hERG rescue
Cc1cccc(CN2CCN(Cc3ccc(Cl)cc3)CC2)c1 | i | i | i | -12* | i | -11.2
CC1CCCC(C)N1/N=C/c1c[nH]c2ccc(Br)cc12 (configuration not stated) | i | 6* | i | -4.32* | i | -15.4
CNCC(O)c1cc(OCc2ccccc2)c(OCc2ccccc2)cc1F (configuration not stated) | i | i | i | -6.01* | i | -15.8
CCC(=O)O[C@H]1CC[C@H]2[C@@H]3CCC4=CC(=O)CC[C@]4(C)[C@H]3CC[C@]12C | -8.7* | · | · | · | · | ·
N#CCCn1cc(C(=O)Nc2ccccc2Cl)c(-c2ccc(F)cc2)n1 | i | i | i | -0.26 | i | 8.2*
Cc1ccsc1C(=O)C1CCCN(Cc2cc(C(C)C)n[nH]2)C1 (configuration not stated) | i | i | i | -2.09 | i | -8.0
Cc1ccc(OP(=O)(Nc2cccc(C)c2)Oc2ccc(C)cc2)cc1 | i | 6* | i | 0.21 | i | -3.5
O=c1c2cc(Br)ccc2[nH]c(=S)n1-c1ccccc1 | i | i | i | 0.41 | i | 37.3*
Fc1ccc(CCNCc2ccc(Cl)c(Cl)c2)cc1 | i | i | i | -6.17* | i | -8.1
Cc1ccc(CN2CCSc3ccc(C(=O)N4CCC5(CC4)OCCO5)cc32)cc1 | i | i | i | -0.73 | i | -9.8
CCOC(=O)C1(CCOc2ccccc2)CCN(C2Cc3ccccc3C2)CC1 | i | i | i | 1.95 | i | -5.0
O=C1NC(=O)C2(Cc3ccccc3N3CCCC32)C(=O)N1c1ccccc1 (configuration not stated) | i | i | i | 0.02 | i | -15.1
c1ccc(CCNCc2cccs2)cc1 | i | i | i | 0.34 | i | -10.5
O/N=C/c1c[nH]c2ccccc12 | i | i | i | 0.01 | i | -8.6
CCCCn1c(O)c(C(=O)/C=C/c2ccc3c(c2)OCO3)c(=O)[nH]c1=O | i | i | i | -0.42 | i | 1.0
C[C@]1(O)CC[C@H]2[C@@H]3CCC4=CC(=O)CC[C@]4(C)[C@@]3(F)[C@@H](O)C[C@@]21C | -9.75* | · | · | · | · | ·
FC(F)(F)c1cccc(C2NCc3ccccc3-n3cccc32)c1 (configuration not stated) | i | i | i | -2.41 | i | -6.2
COc1ccc(C(O)P(=O)(OC(C)C)OC(C)C)cc1 (configuration not stated) | i | i | i | -0.08 | i | -9.3
CC(C)c1ccc(C2NCc3ccccc3-n3cccc32)cc1 (configuration not stated) | i | i | i | -0.19 | i | -9.6
O=C(O)C1Cc2ccccc2N2CCCC12 (configuration not stated) | i | i | i | 0.83 | i | -6.6
c1ccc(-c2[nH]c(-c3ccccc3)[n+](CC3CO3)c2-c2ccccc2)cc1 (configuration not stated) | i | i | i | -6.81* | i | -22.2
O=C(Nc1ccccc1)c1c(O)c2c(n(Cc3ccco3)c1=O)CCCC2 | i | i | i | -0.06 | i | -0.9
CCCC/C(=N\O)c1c[nH]c2ccccc12 | i | i | -7.51* | -0.62 | i | 1.0
CN1CCN(CCOC2c3ccccc3CSc3ccc(Cl)cc32)CC1 (configuration not stated) | i | i | i | -4.75* | i | -5.7
CC1(C)C[C@H]2C=C(C=O)[C@]3(C=O)C[C@]3(C)[C@H]2C1 | i | i | i | -8.19* | 21* | -20.6
SMILES | KCNK3 inh | KCNQ1 block | KCNK9 block | Kir21 block | KCNQ1 act | hERG rescue
COc1ccc(C(=O)N2C[C@H]3C[C@@H](C2)c2cccc(=O)n2C3)cc1OC | i | i | i | 0.05 | i | -7.0
COC(=O)C1=C(c2ccccc2)C[C@@H]2CC[C@H]1N2C(=O)N1CCC(C)CC1 | i | i | i | -0.31 | i | -7.4
CCCCSC1=NN1c1nc(N)nc(C)c1CC | i | i | i | -0.44 | i | -4.6
CSc1ccc(C(=O)C2CCCN(Cc3cccnc3)C2)cc1 (configuration not stated) | i | i | i | -2.04 | i | -7.7
CN1C(=O)C(=Cc2sc(=O)n(-c3ccccc3)c2N(C)C)C(=O)N(C)C1=O | i | i | i | -0.66 | i | -12.6
COc1ccc(NP(=O)(Oc2cccc(C)c2)Oc2cccc(C)c2)cc1OC | i | i | i | 1.04 | i | -12.2
c1ccc(CNc2c3c(nc4ccccc24)CCC3)cc1 | i | i | i | -6.57* | i | -26.8
CCC(Oc1cc(Cl)ccc1Cl)C(=O)N1CCC2(CC1)OCCO2 (configuration not stated) | i | i | i | -0.02 | i | -6.2
CNc1ccc2oc(C[C@H]3O[C@@]4(CC[C@H]3C)O[C@H]([C@H](C)C(=O)c3ccc[nH]3)[C@H](C)C[C@H]4C)nc2c1C(=O)O | i | i | i | 0 | 38* | -4.7
CC1CCCCN1Cc1c[nH]c2ccccc12 (configuration not stated) | i | i | i | -0.33 | i | -1.5
CCOc1cc(CNCCc2c[nH]c3ccccc23)cc(Cl)c1OC | i | i | i | -5.6* | i | -17.9
CC(C)(C)c1ccc(S(=O)(=O)N2CC3CC(C2)c2cccc(=O)n2C3)cc1 (configuration not stated) | i | i | i | 0.16 | i | -2.6
CCOc1ccccc1OCC(=O)Nc1ccc(Cl)cc1C(=O)c1ccccc1 | i | 6* | i | -1.93 | i | -5.7
Nc1ccc(S(=O)(=O)N2CCCCC2c2cccnc2)cc1 (configuration not stated) | i | i | i | -1.38 | i | -2.8
Fc1ccccc1CCNCc1cccc2ccccc12 | i | i | i | -11.8* | i | -8.7
Clc1ccc2c(c1)C(OC1CN3CCC1CC3)c1ccccc1CS2 (configuration not stated) | i | i | i | -5.86* | i | -15.4
CCOc1cccc(C2NCc3ccccc3-n3cccc32)c1O (configuration not stated) | i | i | i | -0.34 | i | -4.8
CCN(CC)C(=O)c1ccc(NC(=O)c2ccc(-n3cncn3)c([N+](=O)[O-])c2)cc1 | i | i | i | 0.15 | i | -9.0
Cc1nc2ccccc2c(=O)n1-c1ccncc1 | i | i | i | -0.01 | i | -10.6
CCCn1c(C)cc(C=O)c1C | i | i | i | 0.25 | i | 5.6*
COc1cccc(CCNCc2ccc(SC)cc2)c1 | i | i | i | -7.53* | i | -12.7
OC(c1cccc(Cl)c1)(c1cccc(Cl)c1)C1CN2CCC1CC2 (configuration not stated) | i | i | i | -4.65* | i | -25.2
Nc1ccc2nonc2c1[N+](=O)[O-] | i | 11* | i | -7.57 | i | -40.4
CC(NCc1ccc(Cl)cc1)C(O)c1ccccc1 (configuration not stated) | i | i | i | -9.03* | i | -1.5
